Values after ≈ are worked out from the molar mass of the structure shown.
Assays:
Enterobacter cloacae = experiment: Antibacterial activity against gram negative organism, […] (MA2646); format: functional
Escherichia coli = experiment: Antibacterial activity was determined against gram negative organism, E. coli(vogel); format: functional
Method in brief: (§1)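 MIC by standard microtitration against a panel of 10 representative Gram-negative and Gram-positive organisms; values reported in µg/mL.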

Klebsiella pneumoniae = experiment: Antibacterial activity was determined against gram negative organism, K. pneumoniae (MGH-2); format: functional; method in brief: as §1
Pseudomonas aeruginosa = experiment: Antibacterial activity was determined against gram negative organism, Pseudomonas aeruginosa (UI-18); format: functional; method in brief: as §1
Bacteria = experiment: Antibacterial activity was determined against gram negative organism, Providencia rettgeri. (M1771); format: functional; method in brief: as §1
Streptococcus pneumoniae = experiment: Antibacterial activity was determined against gram positive organism, Streptococcus pneumoniae (SV-1); format: functional; method in brief: as §1
Enterococcus faecalis = experiment: Antibacterial activity was determined against gram positive organism, Streptococcus faecalis (MGH-2); format: functional; method in brief: as §1
Streptococcus pyogenes = experiment: Antibacterial activity was determined against gram positive organism, Streptococcus pyogenes (C203); format: functional; method in brief: as §1
Staphylococcus aureus [1] = experiment: Antibacterial activity was determined against gram positive organism, Staphylococcus aureus (H228); format: functional; method in brief: as §1
Staphylococcus aureus [2] = experiment: Antibacterial activity was determined against gram positive organism, Staphylococcus aureus (UC76); format: functional; method in brief: as §1
[3] = MIC ratio measured as the mean MICs of gram-negative bacteria; format: functional
Method in brief: (§2)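 Geometric mean of the MICs (µg/mL) over the Gram-negative or the Gram-positive strains of the 10-organism microtitration panel, calculated separately for each class.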

[4] = MIC ratio measured as the mean MICs of gram-positive bacteria; format: functional; method in brief: as §2
[5] = target: DNA gyrase (Escherichia coli) (UniProt P0AES6+P0AES4)

MIC (Enterobacter cloacae) [µg/mL] | MIC (Escherichia coli) [µg/mL] | MIC (Klebsiella pneumoniae) [µg/mL] | MIC (Pseudomonas aeruginosa) [µg/mL] | MIC (Bacteria) [µg/mL] | MIC (Streptococcus pneumoniae) [µg/mL] | MIC (Enterococcus faecalis) [µg/mL] | MIC (Streptococcus pyogenes) [µg/mL] | MIC (Staphylococcus aureus [1]) [µg/mL] | MIC (Staphylococcus aureus [2]) [µg/mL] | DNA cleavage [5] [µg/mL] | SMILES | Ratio [3] | Ratio [4]
0.2 (≈ 0.464 µM) | 0.1 (≈ 0.232 µM) | 0.4 (≈ 0.927 µM) | 1.6 (≈ 3.71 µM) | 0.8 (≈ 1.85 µM) | 0.05 (≈ 0.116 µM) | 0.4 (≈ 0.927 µM) | 0.1 (≈ 0.232 µM) | 0.1 (≈ 0.232 µM) | 0.025 (≈ 0.0579 µM) | 1.75 | Cc1c(F)c(N2CCNC(C)C2)cc2c1c(=O)c(C(=O)O)cn2-c1ccc(F)cc1F (stereo unspecified) | 0.4 | 0.087
0.025 (≈ 0.0683 µM) | 0.025 (≈ 0.0683 µM) | 0.025 (≈ 0.0683 µM) | 0.05 (≈ 0.137 µM) | 0.025 (≈ 0.0683 µM) | 0.025 (≈ 0.0683 µM) | 0.05 (≈ 0.137 µM) | 0.05 (≈ 0.137 µM) | 0.025 (≈ 0.0683 µM) | 0.013 (≈ 0.0355 µM) | 0.5 | NC1CCN(c2c(F)cc3c(=O)c(C(=O)O)cn(C4CC4)c3c2Cl)C1 (stereo unspecified) [CLINAFLOXACIN] | 0.029 | 0.029
0.05 (≈ 0.12 µM) | 0.05 (≈ 0.12 µM) | 0.1 (≈ 0.24 µM) | 0.8 (≈ 1.92 µM) | 0.2 (≈ 0.479 µM) | 0.05 (≈ 0.12 µM) | 0.2 (≈ 0.479 µM) | 0.1 (≈ 0.24 µM) | 0.1 (≈ 0.24 µM) | 0.025 (≈ 0.0599 µM) | 3 | Cc1c(F)c(N2CCNCC2)cc2c1c(=O)c(C(=O)O)cn2-c1ccc(F)cc1F | 0.13 | 0.076
0.05 (≈ 0.128 µM) | 0.05 (≈ 0.128 µM) | 0.1 (≈ 0.255 µM) | 0.8 (≈ 2.04 µM) | 0.2 (≈ 0.511 µM) | 0.003 (≈ 0.00766 µM) | 0.025 (≈ 0.0639 µM) | 0.003 (≈ 0.00766 µM) | 0.006 (≈ 0.0153 µM) | 0.003 (≈ 0.00766 µM) | 3.75 | Cc1c(F)c(N2CCC(C)(CN)C2)c(F)c2c1c(=O)c(C(=O)O)cn2C1CC1 (stereo unspecified) | 0.13 | 0.0053
0.05 (≈ 0.124 µM) | 0.025 (≈ 0.062 µM) | 0.05 (≈ 0.124 µM) | 0.4 (≈ 0.992 µM) | 0.1 (≈ 0.248 µM) | 0.025 (≈ 0.062 µM) | 0.1 (≈ 0.248 µM) | 0.025 (≈ 0.062 µM) | 0.05 (≈ 0.124 µM) | 0.013 (≈ 0.0322 µM) |  | NC1CCN(c2cc3c(cc2F)c(=O)c(C(=O)O)cn3-c2ccc(F)cc2F)C1 (stereo unspecified) | 0.076 | 0.033
0.1 (≈ 0.313 µM) | 0.1 (≈ 0.313 µM) | 0.2 (≈ 0.626 µM) | 0.8 (≈ 2.51 µM) | 0.2 (≈ 0.626 µM) | 0.4 (≈ 1.25 µM) | 0.8 (≈ 2.51 µM) | 0.4 (≈ 1.25 µM) | 0.8 (≈ 2.51 µM) | 0.1 (≈ 0.313 µM) | 2.5 | CCn1cc(C(=O)O)c(=O)c2cc(F)c(N3CCC(N)C3)cc21 (stereo unspecified) | 0.2 | 0.4
0.8 (≈ 2.14 µM) | 0.4 (≈ 1.07 µM) | 1.6 (≈ 4.28 µM) | 6.3 (≈ 16.9 µM) | 6.3 (≈ 16.9 µM) | 12.5 (≈ 33.5 µM) | > 25 | 25 (≈ 66.9 µM) | 6.3 (≈ 16.9 µM) | 3.1 (≈ 8.3 µM) |  | CCc1c(F)c(N2CCNC(C)C2)cc2c1c(=O)c(C(=O)O)cn2C1CC1 (stereo unspecified) | 1.83 | 10.9
0.4 (≈ 1.11 µM) | 0.1 (≈ 0.277 µM) | 0.4 (≈ 1.11 µM) | 3.1 (≈ 8.58 µM) | 1.6 (≈ 4.43 µM) | 0.2 (≈ 0.553 µM) | 0.2 (≈ 0.553 µM) | 0.1 (≈ 0.277 µM) | 0.2 (≈ 0.553 µM) | 0.1 (≈ 0.277 µM) | 2.5 | CCNCC1CCN(c2cc3c(cc2F)c(=O)c(C(=O)O)cn3CC)C1 (stereo unspecified) | 0.6 | 0.15
0.4 (≈ 0.898 µM) | 0.2 (≈ 0.449 µM) | 0.8 (≈ 1.8 µM) | 3.1 (≈ 6.96 µM) | 1.6 (≈ 3.59 µM) | 0.1 (≈ 0.224 µM) | 0.2 (≈ 0.449 µM) | 0.1 (≈ 0.224 µM) | 0.1 (≈ 0.224 µM) | 0.025 (≈ 0.0561 µM) |  | CCNCC1CCN(c2cc3c(cc2F)c(=O)c(C(=O)O)cn3-c2ccc(F)cc2F)C1 (stereo unspecified) | 0.79 | 0.087
0.2 (≈ 0.576 µM) | 0.2 (≈ 0.576 µM) | 0.4 (≈ 1.15 µM) | 6.3 (≈ 18.1 µM) | 0.8 (≈ 2.3 µM) | 1.6 (≈ 4.61 µM) | 1.6 (≈ 4.61 µM) | 1.6 (≈ 4.61 µM) | 1.6 (≈ 4.61 µM) | 0.4 (≈ 1.15 µM) |  | CCn1cc(C(=O)O)c(=O)c2cc(F)c(N3CC(C)NC(C)C3)cc21 (stereo unspecified) | 0.6 | 1.21
0.05 (≈ 0.124 µM) | 0.05 (≈ 0.124 µM) | 0.1 (≈ 0.248 µM) | 0.8 (≈ 1.98 µM) | 0.1 (≈ 0.248 µM) | 0.1 (≈ 0.248 µM) | 0.4 (≈ 0.992 µM) | 0.2 (≈ 0.496 µM) | 0.4 (≈ 0.992 µM) | 0.05 (≈ 0.124 µM) |  | O=C(O)c1cn(-c2ccc(F)cc2F)c2cc(N3CCNCC3)c(F)cc2c1=O | 0.11 | 0.17
0.05 (≈ 0.138 µM) |  |  | 0.4 (≈ 1.1 µM) | 0.1 (≈ 0.275 µM) | 0.4 (≈ 1.1 µM) | 0.4 (≈ 1.1 µM) | 0.4 (≈ 1.1 µM) | 0.2 (≈ 0.55 µM) | 0.1 (≈ 0.275 µM) | 1 | CC1CN(c2c(F)cc3c(=O)c(C(=O)O)cn(C4CC4)c3c2F)CCN1 (stereo unspecified) | 0.066 | 0.26

SMILES | MIC (Enterobacter cloacae) [µg/mL] | MIC (Escherichia coli) [µg/mL] | MIC (Klebsiella pneumoniae) [µg/mL] | MIC (Pseudomonas aeruginosa) [µg/mL] | MIC (Bacteria) [µg/mL] | MIC (Streptococcus pneumoniae) [µg/mL] | MIC (Enterococcus faecalis) [µg/mL] | MIC (Streptococcus pyogenes) [µg/mL] | MIC (Staphylococcus aureus [1]) [µg/mL] | MIC (Staphylococcus aureus [2]) [µg/mL] | DNA cleavage [5] [µg/mL] | Ratio [3] | Ratio [4]
CCc1c(F)c(N2CCNCC2)cc2c1c(=O)c(C(=O)O)cn2C1CC1 | 0.8 (≈ 2.23 µM) | 0.4 (≈ 1.11 µM) | 1.6 (≈ 4.45 µM) | 12.5 (≈ 34.8 µM) | 6.3 (≈ 17.5 µM) | 12.5 (≈ 34.8 µM) | > 25 | 25 (≈ 69.6 µM) | 25 (≈ 69.6 µM) | 6.3 (≈ 17.5 µM) |  | 1.91 | 16.2
